In assay [1] the test system is Mus musculus. Kind of assay: Hepatoprotective activity against CCL4-induced liver damage in ICR mouse assessed as reduction in CCL-induced COX2 protein expression at 100 mg/kg, ip dosed 30 mins before and 2 hrs post CCL4 challenge and measured 24 hrs post CCL4 challenge by Western blot. The assay is classed as functional, organism-based. On the set-up: dose 100 mg/kg. A general note: A western blot detects proteins with antibodies after separation by electrophoresis.

For assay [2], the system named is Mus musculus. Nature of the assay: Hepatoprotective activity against CCL4-induced liver damage in ICR mouse assessed as reduction in CCL-induced iNOS mRNA expression at 100 mg/kg, ip dosed 30 mins before and 2 hrs post CCL4 challenge and measured 24 hrs post CCL4 challenge by RT-PCR. It is filed as functional, organism-based. On the set-up: dose 100 mg/kg. The essentials:
(§1)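 Liver total RNA (Chomczynski–Sacchi), oligo(dT) primed reverse transcription, then PCR with 10 μM primers. Cycling was 94/56/72 °C, 30 s each, for 35 cycles (COX-2) or 30 cycles (HO-1), and 94/60/72 °C for 35 cycles (iNOS), with β-actin at 25 cycles. Products were run on 1.5% agarose and stained with ethidium bromide. Male ICR mice, 10 per group, fasted 16 h.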

For assay [3], the system named is Mus musculus. Nature of the assay: Hepatoprotective activity against CCL4-induced liver damage in ICR mouse assessed as reduction in CCL-induced iNOS protein expression at 100 mg/kg, ip dosed 30 mins before and 2 hrs post CCL4 challenge and measured 24 hrs post CCL4 challenge by Western blot. It is filed as functional, organism-based. On the set-up: dose 100 mg/kg.

The subject of assay [4] is Mus musculus. Kind of assay: Hepatoprotective activity against CCL4-induced liver damage in ICR mouse assessed as reduction in CCL-induced TNFalpha production at 100 mg/kg, ip dosed 30 mins before and 2 hrs post CCL4 challenge and measured 24 hrs post CCL4 challenge by ELISA. The assay is classed as functional, organism-based. Details: dose 100 mg/kg. The procedure, abridged:
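Serum TNF-α measured by commercial ELISA on abdominal aortic blood drawn 24 h after ip CCl4 (20 μL/kg in olive oil). Male ICR mice, 10 per group, fasted 16 h; saline vehicle ip; mean ± SEM.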
In general terms: ELISA stands for enzyme-linked immunosorbent assay.

The subject of assay [5] is Mus musculus. Nature of the assay: Hepatoprotective activity against CCL4-induced liver damage in ICR mouse assessed as increase in CCL-induced nuclear Nrf2 protein level at 100 mg/kg, ip dosed 30 mins before and 2 hrs post CCL4 challenge and measured 24 hrs post CCL4 challenge by Western blot. It is filed as functional, organism-based. Details: dose 100 mg/kg. The procedure, abridged: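 Nuclear proteins were extracted from fresh liver with NE-PER, and 15 μg per lane was immunoblotted: nitrocellulose, 1 h milk block, primary antibody overnight at 4 °C, ECL, densitometry. Male ICR mice (25–30 g), 10 per group, fasted 16 h; CCl4 20 μL/kg ip in olive oil; sampled 24 h later.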

Assay [6] deals with Mus musculus. Kind of assay: Hepatoprotective activity against CCL4-induced liver damage in ICR mouse assessed as augmentation of CCL-induced HO-1 mRNA expression at 100 mg/kg, ip dosed 30 mins before and 2 hrs post CCL4 challenge and measured 24 hrs post CCL4 challenge by RT-PCR. It is filed as functional, organism-based. On the set-up: dose 100 mg/kg. The procedure, abridged: as §1

The subject of assay [7] is Mus musculus. Nature of the assay: Hepatoprotective activity against CCL4-induced liver damage in ICR mouse assessed as augmentation of CCL-induced HO-1 protein expression at 100 mg/kg, ip dosed 30 mins before and 2 hrs post CCL4 challenge and measured 24 hrs post CCL4 challenge by Western blot. The assay is classed as functional, organism-based. Details: dose 100 mg/kg.

Assay [8] deals with Mus musculus. Nature of the assay: Hepatoprotective activity against CCL4-induced liver damage in ICR mouse assessed as reduction in Kupffer cell hyperplasia at 100 mg/kg, ip dosed 30 mins before and 2 hrs post CCL4 challenge and measured 24 hrs post CCL4 challenge by hematoxylin-eosin staining based method. It is filed as functional, organism-based. On the set-up: dose 100 mg/kg. The essentials: (§2)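 Left liver lobe fixed in 10% neutral-buffered formalin, paraffin-embedded, cut at 5 μm and stained with H&E. Scored blind for portal inflammation, hepatocellular necrosis and inflammatory infiltration across 100 random nonconsecutive fields. Male ICR mice; CCl4 20 μL/kg ip in olive oil; tissue taken at 24 h.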

The test system of assay [9] is Mus musculus. Nature of the assay: Hepatoprotective activity against CCL4-induced liver damage in ICR mouse assessed as reduction in portal inflammation at 100 mg/kg, ip dosed 30 mins before and 2 hrs post CCL4 challenge and measured 24 hrs post CCL4 challenge by hematoxylin-eosin staining based method. On the set-up: dose 100 mg/kg. It is filed as functional, organism-based. The procedure, abridged: as §2

For assay [10], the system named is Mus musculus. Nature of the assay: Hepatoprotective activity against CCL4-induced liver damage in ICR mouse assessed as reduction in centrizonal necrosis at 100 mg/kg, ip dosed 30 mins before and 2 hrs post CCL4 challenge and measured 24 hrs post CCL4 challenge by hematoxylin-eosin staining based method. It is filed as functional, organism-based. Details: dose 100 mg/kg. The essentials: as §2

For assay [11], the system named is Mus musculus. Kind of assay: Hepatoprotective activity against CCL4-induced liver damage in ICR mouse assessed as […] level per gram of liver at 200 mg/kg, ip dosed 30 mins before and 2 hrs post CCL4 challenge and measured 24 hrs post CCL4 challenge (reference value: 4.8 +/- 0.3 umol/g liver). Conditions: route intraperitoneal. The assay is classed as functional.

For assay [12], the system named is Mus musculus. Kind of assay: Hepatoprotective activity against CCL4-induced liver damage in ICR mouse assessed as […] level per gram of liver at 100 mg/kg, ip dosed 30 mins before and 2 hrs post CCL4 challenge and measured 24 hrs post CCL4 challenge (reference value: 4.8 +/- 0.3 umol/g liver). The assay is classed as functional. Conditions: route intraperitoneal.

Assay [13] deals with Mus musculus. Kind of assay: Hepatoprotective activity against CCL4-induced liver damage in ICR mouse assessed as […] level per gram of liver at 50 mg/kg, ip dosed 30 mins before and 2 hrs post CCL4 challenge and measured 24 hrs post CCL4 challenge (reference value: 4.8 +/- 0.3 umol/g liver). It is filed as functional. Conditions: route intraperitoneal.
Assay [14] has as its system Mus musculus. Kind of assay: Hepatoprotective activity against CCL4-induced liver damage in ICR mouse assessed as […] level per mg protein at 200 mg/kg, ip dosed 30 mins before and 2 hrs post CCL4 challenge and measured 24 hrs post CCL4 challenge by TBARS detection based spectrophotometry (reference value: 3.2 +/- 0.5 nmol/mg protein). The assay is classed as functional. To be noted: route intraperitoneal.

The test system of assay [15] is Mus musculus. Kind of assay: Hepatoprotective activity against CCL4-induced liver damage in ICR mouse assessed as […] level per mg protein at 100 mg/kg, ip dosed 30 mins before and 2 hrs post CCL4 challenge and measured 24 hrs post CCL4 challenge by TBARS detection based spectrophotometry (reference value: 3.2 +/- 0.5 nmol/mg protein). It is filed as functional. To be noted: route intraperitoneal.

Assay [16] has as its system Mus musculus. Kind of assay: Hepatoprotective activity against CCL4-induced liver damage in ICR mouse assessed as serum AST level at 200 mg/kg, ip dosed 30 mins before and 2 hrs post CCL4 challenge and measured 24 hrs post CCL4 challenge (reference value: 7518 +/- 426 U/L). The assay is classed as functional. Conditions: route intraperitoneal.
Assay [17] has as its system Mus musculus. Nature of the assay: Hepatoprotective activity against CCL4-induced liver damage in ICR mouse assessed as serum AST level at 100 mg/kg, ip dosed 30 mins before and 2 hrs post CCL4 challenge and measured 24 hrs post CCL4 challenge (reference value: 7518 +/- 426 U/L). It is filed as functional. To be noted: route intraperitoneal.
Assay [18] deals with Mus musculus. Kind of assay: Hepatoprotective activity against CCL4-induced liver damage in ICR mouse assessed as serum AST level at 50 mg/kg, ip dosed 30 mins before and 2 hrs post CCL4 challenge and measured 24 hrs post CCL4 challenge (reference value: 7518 +/- 426 U/L). It is filed as functional. Conditions: route intraperitoneal.
Assay [19] relates to Mus musculus. Kind of assay: Hepatoprotective activity against CCL4-induced liver damage in ICR mouse assessed as serum ALT level at 200 mg/kg, ip dosed 30 mins before and 2 hrs post CCL4 challenge and measured 24 hrs post CCL4 challenge (reference value: 10229 +/- 918 U/L). It is filed as functional. Conditions: route intraperitoneal.
In assay [20] the test system is Mus musculus. Kind of assay: Hepatoprotective activity against CCL4-induced liver damage in ICR mouse assessed as serum ALT level at 100 mg/kg, ip dosed 30 mins before and 2 hrs post CCL4 challenge and measured 24 hrs post CCL4 challenge (reference value: 10229 +/- 918 U/L). The assay is classed as functional. Conditions: route intraperitoneal.
For assay [21], the system named is Mus musculus. Nature of the assay: Hepatoprotective activity against CCL4-induced liver damage in ICR mouse assessed as serum ALT level at 50 mg/kg, ip dosed 30 mins before and 2 hrs post CCL4 challenge and measured 24 hrs post CCL4 challenge (reference value: 10229 +/- 918 U/L). The assay is classed as functional. Conditions: route intraperitoneal.
Assay [22] deals with Mus musculus. Nature of the assay: Hepatoprotective activity against CCL4-induced liver damage in ICR mouse assessed as reduction in CCL-induced COX2 mRNA expression at 100 mg/kg, ip dosed 30 mins before and 2 hrs post CCL4 challenge and measured 24 hrs post CCL4 challenge by RT-PCR. It is filed as functional, organism-based. On the set-up: dose 100 mg/kg. The procedure, abridged:
as §1

Assay [23] deals with Mus musculus. Nature of the assay: Hepatoprotective activity against CCL4-induced liver damage in ICR mouse assessed as liver MDA level per mg protein at 50 mg/kg, ip dosed 30 mins before and 2 hrs post CCL4 challenge and measured 24 hrs post CCL4 challenge by TBARS detection based spectrophotometry (reference value: 3.2 +/- 0.5 nmol/mg protein). Conditions: route intraperitoneal.

Activity calls are given as the source filed them. No cut-off for these calls is given here.

As for `O=c1c(O[C@@H]2O[C@H](CO)[C@H](O)[C@H](O)[C@H]2O)c(-c2ccc(O)c(O)c2)oc2cc(O)cc(O)c12` [HYPEROSIDE], the result in assay [1], in [2], in assay [3], in [4], in assay [5] and in assay [6] was Active. Moreover, the outcome in assay [7], in assay [8], in assay [9], in [10] and in [22] was Active. Further, the Activity was determined as 6 µmol in [11]; 5.2 µmol in assay [12]; 6.1 µmol in [13]; 1.4 nmol in assay [14]; 1.5 nmol in assay [15]; 5382 U/L in assay [16]. Further, the Activity was determined as 5488 U/L in [17]; 6820 U/L in assay [18]; 7055 U/L in assay [19]; 7134 U/L in assay [20]; 10740 U/L in [21]; 2.4 nmol in assay [23].

The values are drawn from ChEMBL document CHEMBL2146427, “Protective effects of hyperoside against carbon tetrachloride-induced liver damage in mice” (2011).
